Measured values: ChEMBL document CHEMBL3046748, “Antifeedant effects of the limonoids from Entandrophragma candolei (Meliaceae) on the gram pod borer, Helicoverpa armigera (Lepidoptera: Noctuidae)” (J Agric Food Chem, 2003)
In brackets after ≈: the same amount, converted by molar mass. Activity calls are given as the source filed them. No cut-off for these calls is given here.

Assays:
[1] = tested on: Helicoverpa armigera; assay: Antifeedant activity against third-instar larva of Helicoverpa armigera assessed as decrease in food consumption at 2 to 10 ug/larva applied topically measured after 7 days relative to control; format: functional, organism-based
Procedure, shortened: (§1)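 Larvae were dosed topically at 2-10 µg/larva in 0.5 µL acetone on the dorsal terga, with acetone-only controls. They were then fed untreated artificial diet, and diet consumption and weight gain were compared with controls over 7 d.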

[2] = tested on: Helicoverpa armigera; assay: Antifeedant activity against Helicoverpa armigera fed on compound-treated artificial diet assessed as growth inhibition at 50 to 100 ppm after 3 days relative to control; format: functional
[3] = tested on: Helicoverpa armigera; assay: Antifeedant activity against Helicoverpa armigera fed on compound-treated artificial diet assessed as inhibition of consumption at 100 ppm after 3 days relative to control; format: functional; details: 72 h
[4] = tested on: Helicoverpa armigera; assay: Antifeedant activity against fourth-instar larva of Helicoverpa armigera assessed as efficiency of conversion of ingested food at 10 ppm applied topically measured after 3 days (reference value: 20.3 +/- 2.7%); format: functional, Instar larval stage
[5] = tested on: Helicoverpa armigera; assay: Antifeedant activity against fourth-instar larva of Helicoverpa armigera assessed as efficiency of conversion of ingested food at 5 ppm applied topically measured after 3 days (reference value: 20.3 +/- 2.7%); format: functional, Instar larval stage
[6] = tested on: Helicoverpa armigera; assay: Antifeedant activity against fourth-instar larva of Helicoverpa armigera assessed as relative consumption rate ratio per unit weight per day at 10 ppm applied topically measured after 3 days (reference value: 3.85 +/- 0.9); format: functional
[7] = tested on: Helicoverpa armigera; assay: Antifeedant activity against fourth-instar larva of Helicoverpa armigera assessed as relative consumption rate ratio per unit weight per day at 5 ppm applied topically measured after 3 days (reference value: 3.85 +/- 0.9); format: functional
[8] = tested on: Helicoverpa armigera; assay: Antifeedant activity against fourth-instar larva of Helicoverpa armigera assessed as relative growth rate ratio per unit weight per day at 10 ppm applied topically measured after 3 days (reference value: 0.8 +/- 0.03); format: functional
[9] = tested on: Helicoverpa armigera; assay: Antifeedant activity against fourth-instar larva of Helicoverpa armigera assessed as relative growth rate ratio per unit weight per day at 5 ppm applied topically measured after 3 days (reference value: 0.8 +/- 0.03); format: functional
[10] = tested on: Helicoverpa armigera; assay: Antifeedant activity against fourth-instar larva of Helicoverpa armigera fed on compound treated artificial diet assessed as efficiency of conversion of ingested food at 100 ppm after 3 days (reference value: 20.3 +/- 2.7%); format: functional, Instar larval stage
[11] = tested on: Helicoverpa armigera; assay: Antifeedant activity against fourth-instar larva of Helicoverpa armigera fed on compound treated artificial diet assessed as efficiency of conversion of ingested food at 50 ppm after 3 days (reference value: 20.3 +/- 2.7%); format: functional, Instar larval stage
[12] = tested on: Helicoverpa armigera; assay: Antifeedant activity against fourth-instar larva of Helicoverpa armigera fed on compound treated artificial diet assessed as relative consumption rate ratio per unit weight per day at 100 ppm after 3 days (reference value: 3.85 +/- 0.9); format: functional
[13] = tested on: Helicoverpa armigera; assay: Antifeedant activity against fourth-instar larva of Helicoverpa armigera fed on compound treated artificial diet assessed as relative consumption rate ratio per unit weight per day at 50 ppm after 3 days (reference value: 3.85 +/- 0.9); format: functional
[14] = tested on: Helicoverpa armigera; assay: Antifeedant activity against fourth-instar larva of Helicoverpa armigera fed on compound treated artificial diet assessed as relative growth rate ratio per unit weight per day at 100 ppm after 3 days (reference value: 0.8 +/- 0.03); format: functional
[15] = tested on: Helicoverpa armigera; assay: Antifeedant activity against fourth-instar larva of Helicoverpa armigera fed on compound treated artificial diet assessed as relative growth rate ratio per unit weight per day at 50 ppm after 3 days (reference value: 0.8 +/- 0.03); format: functional
[16] = tested on: Helicoverpa armigera; assay: Antifeedant activity against third-instar larva of Helicoverpa armigera assessed as growth inhibition after 7 days by dietary assay; format: functional, organism-based
[17] = tested on: Helicoverpa armigera; assay: Antifeedant activity against pre-starved third-instar larva of Helicoverpa armigera assessed as decrease in feeding after 6 hr by choice feeding assay relative to control; format: functional, organism-based
Procedure, shortened: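 Diet choice test in 9-cm Petri dishes: two preweighed cubes of diet with compound (25-100 ppm) alternated with two control cubes. A single 2- to 10-h-old third instar, pre-starved 4 h, was placed centrally. Consumption of each cube was weighed after 6 h, with 10 replicates per concentration. Deterrence index = (C − T)/(C + T) × 100.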

[18] = tested on: Helicoverpa armigera; assay: Antifeedant activity against third-instar larva of Helicoverpa armigera assessed as decrease in weight gain at 2 to 10 ug/larva applied topically measured after 7 days relative to control; format: functional, organism-based; procedure, shortened: as §1
[19] = tested on: Helicoverpa armigera; assay: Antifeedant activity against neonate larva of Helicoverpa armigera assessed as growth inhibition after 7 days by dietary assay; format: functional, organism-based; details: for EC95: Helicoverpa armigera, feed or water, 168 h
Procedure, shortened: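 Two 24-h-old neonates were placed per cup on 1 g fresh-weight treated artificial diet. Cups were held in a tray lined with moist filter paper at 27±2 °C under 16:8 LD. Growth was taken from larval weight after 7 d as % of control, with mortality recorded. Forty larvae were used per concentration. EC50 was obtained by regression analysis.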

[20] = tested on: Helicoverpa armigera; assay: Antifeedant activity against neonate larva of Helicoverpa armigera assessed as decrease in consumption of diet after 7 days by dietary assay; format: functional
[21] = tested on: Helicoverpa armigera; assay: Antifeedant activity against pre-starved third-instar larva of Helicoverpa armigera after 6 hr by choice feeding assay; format: functional
Procedure, shortened: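 H. armigera from lab culture on artificial diet, 27±1 °C, 16:8 LD. Single 2–10-h-old third instar, starved 4 h, in 9-cm Petri dish. Two preweighed diet cubes with compound (25–100 ppm) alternated with two control cubes. Consumption per cube measured after 6 h. 10 replicates per concentration. Deterrence index = (C − T)/(C + T) × 100.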

SMILES | Activity [1] | growth inhibition (GI) [2] [%] | inhibition at 100 ppm [3] [%] | Activity [4] [%] | Activity [5] [%] | Ratio [6] | Ratio [7] | Ratio [8] | Ratio [9] | Activity [10] [%] | Activity [11] [%] | Ratio [12] | Ratio [13] | Ratio [14] | Ratio [15] | EC50 [16] [ppm] | Activity [17] | Activity [18] | EC50 [19] [ppm] | EC95 [19] [µg/mL] | further results
C=C1[C@@H]([C@@]2(C)[C@@H](OC(C)=O)CC(=O)O[C@](C)(COC(C)=O)[C@@H]2CC(=O)OC)[C@@H](OC=O)[C@H](OC(=O)[C@H](O)[C@H](C)CC)[C@]2(C)[C@@H](c3ccoc3)C[C@H]3O[C@]132 | inactive | 60 | 69.1 | 25.9 | 25.2 | 3.36 | 3.48 | 0.87 | 0.88 | 26.4 | 26.2 | 1.06 | 1.38 | 0.28 | 0.36 | 55.7 | Active | inactive | 3.2 | 30.6 (≈ 41 µM) | Activity [20]: Dose-dependent effect; Activity ([20]; record 2): 50.2%
C=C1[C@@H]([C@@]2(C)[C@@H](OC(C)=O)CC(=O)O[C@](C)(COC(C)=O)[C@@H]2CC(=O)OC)[C@@H](OC=O)[C@H](OC(=O)[C@H](OC(C)=O)[C@H](C)CC)[C@]2(C)[C@@H](c3ccoc3)C[C@H]3O[C@]132 | inactive | 60 | 72.8 | 21.3 | 22.1 | 3.78 | 3.74 | 0.8 | 0.85 | 19 | 20.1 | 1.08 | 1.74 | 0.2 | 0.35 | 45.7 | Active | inactive | 2.6 | 30.8 (≈ 39 µM) | DI50 [21]: 48.3 ppm; Activity [20]: Dose-dependent effect; Activity ([20]; record 2): 50.2%
C=C1[C@@H]([C@@]2(C)[C@@H](OC(C)=O)CC(=O)O[C@](C)(COC(C)=O)[C@@H]2C(=O)OC)[C@@H](OC=O)[C@H](OC(=O)[C@H](O)[C@H](C)CC)[C@@]2(C)[C@H](c3ccoc3)CC(=O)[C@]12O [PRIEURIANIN] | inactive | 60 | 57.7 | 21.6 | 22.1 | 3.79 | 3.74 | 0.82 | 0.83 | 19.8 | 20 | 1.63 | 2.04 | 0.32 | 0.41 | 92.2 | Active | inactive | 18.8 | 169 (≈ 226 µM) | DI50 [21]: 91.4 ppm
C/C=C(\C)C(=O)O[C@H]1C[C@@H](OC(C)=O)[C@@]2(C(=O)OC)CO[C@H]3[C@@H](O)[C@@](C)([C@]45O[C@@]4(C)[C@@H]4C[C@H]5O[C@@H]5OC=C[C@@]54O)[C@H]4[C@]1(CO[C@]4(O)C(=O)OC)[C@@H]32 [AZADIRACHTIN A] | – | ≤ 75 | ≤ 76 | – | – | – | – | – | – | – | – | – | – | – | – | 0.4 | – | – | 0.26 | 1.46 (≈ 2.03 µM) | –
